The values below come from ChEMBL document CHEMBL3792346, “Thiazolino 2-Pyridone Amide Inhibitors of Chlamydia trachomatis Infectivity” (J Med Chem, 2016).

For one data set, the system named is Chlamydia trachomatis. As to the kind of experiment: Antimicrobial activity against Chlamydia trachomatis serovar LGV-L2 infected in human HeLa cells assessed as concentration require to reduce relative inclusion forming units by 95% after 48 hrs. It counts as functional. The method, boiled down:
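HeLa cells infected with LGV-L2 at MOI 0.1-0.5; compounds added at 1 hpi, tested at 2.5 µM then 5 or 10 µM or 1, 0.5, 0.25, 0.1 µM; after ~48 h, osmotic lysis, SPG restored, 10-fold dilutions reinfect fresh HeLa; IFUs counted by automated imaging versus DMSO; Reinfect95 = lowest concentration consistently giving 95% IFU reduction; ≥2 experiments in triplicate.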

A short description of data set [1]: Cytotoxicity against human HeLa cells assessed as cell viability at 10 uM after 48 hrs by resazurin assay relative to control. As to conditions: read-out: Activity. It counts as cell-based. The method, boiled down:
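Uninfected HeLa seeded in RPMI, next day switched to colorless DMEM with 10% FBS, 2 mM glutamine; compounds added in triplicate, 48 h at 37 °C; resazurin added, 3 h at 37 °C dark; fluorescence ex 535/em 595 nm; cell-free wells with compound check direct resazurin reduction; mean of three experiments in triplicate, SD over nine replicates.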

Turning to `CCc1cccc(NC(=O)C2CSc3c(C4CC4)c(Cc4cccc5ccccc45)cc(=O)n32)c1` (centres undefined), the Activity in the data set on Chlamydia trachomatis was determined as 2.5 µM. For the same compound, the viability at 48 h, 10 µM in data set [1] turned out to be 100%.
As to `COc1ccc(NC(=O)C2CSc3c(C4CC4)c(Cc4cccc5ccccc45)cc(=O)n32)cc1` (centres undefined), the Activity in the data set on Chlamydia trachomatis was 2.5 µM. Also, the viability at 48 h, 10 µM in data set [1] turned out to be 100%.
In the case of `O=C(Nc1ccncn1)C1CSc2c(C3CC3)c(Cc3cccc4ccccc34)cc(=O)n21` (centres undefined), in the data set on Chlamydia trachomatis, the Activity was found to be 2.5 µM. In addition, in data set [1], the viability at 48 h, 10 µM worked out at 92%.
For `Cc1ccc(NC(=O)C2CSc3c(C4CC4)c(Cc4ccc(Cl)cc4)cc(=O)n32)cc1` (centres undefined), the Activity in the data set with Chlamydia trachomatis is 1 µM. The viability at 48 h, 10 µM in data set [1] stood at 89%.
Regarding `O=C(Nc1ccc(F)cc1)C1CSc2c(C3CC3)c(Cc3cccc4ccccc34)cc(=O)n21` (centres undefined), the Activity with Chlamydia trachomatis came out at 2.5 µM. In addition, the viability at 48 h, 10 µM in data set [1] worked out at 98%.
The corresponding values for `Cc1ccc(NC(=O)C2CSc3c(C4CC4)c(Cc4cccc5ccccc45)cc(=O)n32)cc1` (centres undefined) are 2.5 µM and 97%.
As to `O=C(Nc1ccccc1)[C@H]1CSc2c(C3CC3)c(Cc3cccc4ccccc34)cc(=O)n21`, the Activity with Chlamydia trachomatis worked out at 2.5 µM. For the same compound, the viability at 48 h, 10 µM in data set [1] stood at 100%.
Consider `COc1cccc(NC(=O)C2CSc3c(C4CC4)c(Cc4cccc5ccccc45)cc(=O)n32)c1` (centres undefined), for which the Activity with Chlamydia trachomatis was found to be 2.5 µM. Further, in data set [1], the viability at 48 h, 10 µM turned out to be 98%.
With `O=C(Nc1ccccn1)C1CSc2c(C3CC3)c(Cc3cccc4ccccc34)cc(=O)n21` (centres undefined), the Activity in the data set on Chlamydia trachomatis is 10 µM. For the same compound, the viability at 48 h, 10 µM in data set [1] was determined as 90%.
For `CON(C)C(=O)C1CSc2c(C3CC3)c(Cc3cccc4ccccc34)cc(=O)n21` (centres undefined), the Activity in the data set with Chlamydia trachomatis is >10 µM. Besides, the viability at 48 h, 10 µM in data set [1] was 88%.
For the compound `O=C(C1CSc2c(C3CC3)c(Cc3cccc4ccccc34)cc(=O)n21)N1CCCCC1` (centres undefined), the Activity with Chlamydia trachomatis is >10 µM. In addition, the viability at 48 h, 10 µM in data set [1] came out at 86%.
As to `Cc1cc(=O)n2c(c1C1CC1)SCC2C(=O)Nc1ccccc1` (centres undefined), the Activity with Chlamydia trachomatis amounted to 10 µM. The viability at 48 h, 10 µM in data set [1] amounted to 99%.
The corresponding values for `Cc1ccc(Cc2cc(=O)n3c(c2C2CC2)SCC3C(=O)Nc2ccccc2)cc1C` (centres undefined) are 2.5 µM and 91%.
`CN(C(=O)C1CSc2c(C3CC3)c(Cc3cccc4ccccc34)cc(=O)n21)c1ccccc1` (centres undefined): the Activity in the data set with Chlamydia trachomatis stood at 5 µM. Moreover, the viability at 48 h, 10 µM in data set [1] is 96%.
As to `O=C(Nc1ccccc1F)C1CSc2c(C3CC3)c(Cc3cccc4ccccc34)cc(=O)n21` (centres undefined), the Activity in the data set with Chlamydia trachomatis was 2.5 µM. In data set [1], the viability at 48 h, 10 µM was determined as 96%.
In the case of `O=C(Nc1cccc(F)c1)C1CSc2c(C3CC3)c(Cc3cccc4ccccc34)cc(=O)n21` (centres undefined), the Activity in the data set on Chlamydia trachomatis amounted to 2.5 µM. In data set [1], the viability at 48 h, 10 µM came out at 96%.
The corresponding values for `O=C(Nc1ccccc1)C1CSc2c(C3CC3)c(Cc3ccccc3)cc(=O)n21` (centres undefined) are 2.5 µM and 96%.
Turning to `Cc1ccc(NC(=O)C2CSc3c(C4CC4)c(Cc4cccc(C)c4C)cc(=O)n32)cc1` (centres undefined), the Activity with Chlamydia trachomatis was 1 µM. Besides, the viability at 48 h, 10 µM in data set [1] was determined as 95%.
Take `O=C(Nc1cccnc1)C1CSc2c(C3CC3)c(Cc3cccc4ccccc34)cc(=O)n21` (centres undefined): in the data set on Chlamydia trachomatis, the Activity is 10 µM. For the same compound, the viability at 48 h, 10 µM in data set [1] came to 77%.
Turning to `O=C(Nc1ccccc1)C1CSc2c(C3CC3)c(Cc3cccc4ncccc34)cc(=O)n21` (centres undefined), the Activity in the data set with Chlamydia trachomatis was 10 µM. Besides, the viability at 48 h, 10 µM in data set [1] was determined as 91%.
For `CN1CCN(C(=O)C2CSc3c(C4CC4)c(Cc4cccc5ccccc45)cc(=O)n32)CC1` (centres undefined), the Activity in the data set on Chlamydia trachomatis was >10 µM. The viability at 48 h, 10 µM in data set [1] turned out to be 96%.
As to `COc1ccc(Cc2cc(=O)n3c(c2C2CC2)SCC3C(=O)Nc2ccccc2)cc1` (centres undefined), in the data set on Chlamydia trachomatis, the Activity was determined as 2.5 µM. In addition, the viability at 48 h, 10 µM in data set [1] was 103%.
On to `Cc1cccc(Cc2cc(=O)n3c(c2C2CC2)SCC3C(=O)Nc2ccccc2)c1C` (centres undefined), for which, in the data set on Chlamydia trachomatis, the Activity is 2.5 µM. The viability at 48 h, 10 µM in data set [1] is 91%.
As for `O=C(O)c1c(Cc2cccc3ccccc23)c(C2CC2)c2n(c1=O)C(C(=O)Nc1ccccc1)CS2` (centres undefined), the Activity in the data set on Chlamydia trachomatis is > 10 µM. The viability at 48 h, 10 µM in data set [1] worked out at 103%.
For `O=C(Nc1ccccc1)[C@@H]1CSc2c(C3CC3)c(Cc3cccc4ccccc34)c(CN3CCOCC3)c(=O)n21`, in the data set on Chlamydia trachomatis, the Activity was 5 µM. In addition, the viability at 48 h, 10 µM in data set [1] came out at 99%.
The corresponding values for `NS(=O)(=O)c1ccc(NC(=O)C2CSc3c(C4CC4)c(Cc4cccc5ccccc45)cc(=O)n32)cc1` (centres undefined) are 10 µM and 95%.
For the compound `O=C(Nc1cccc(Cl)c1)C1CSc2c(C3CC3)c(Cc3cccc4ccccc34)cc(=O)n21` (centres undefined), the Activity with Chlamydia trachomatis worked out at 2.5 µM. Further, the viability at 48 h, 10 µM in data set [1] was 100%.
For the compound `O=C(Nc1ccncc1)C1CSc2c(C3CC3)c(Cc3cccc4ccccc34)cc(=O)n21` (centres undefined), the Activity in the data set on Chlamydia trachomatis was 5 µM. Also, the viability at 48 h, 10 µM in data set [1] came out at 69%.
With `Cc1cccc(Cc2cc(=O)n3c(c2C2CC2)SCC3C(=O)Nc2ccccc2)c1` (centres undefined), the Activity in the data set on Chlamydia trachomatis came to 2.5 µM. The viability at 48 h, 10 µM in data set [1] came to 87%.
Take `O=C(Nc1nccs1)C1CSc2c(C3CC3)c(Cc3cccc4ccccc34)cc(=O)n21` (centres undefined): the Activity with Chlamydia trachomatis worked out at 5 µM. Further, the viability at 48 h, 10 µM in data set [1] is 96%.
For the compound `O=C(Nc1ccccc1)C1CSc2c(C3CC3)c(Cc3ccc(Cl)cc3)cc(=O)n21` (centres undefined), the Activity in the data set with Chlamydia trachomatis was determined as 2.5 µM. Further, in data set [1], the viability at 48 h, 10 µM was found to be 94%.
As for `O=C(Nc1ccccc1)[C@@H]1CSc2c(C3CC3)c(Cc3cccc4ccccc34)cc(=O)n21`, the Activity in the data set with Chlamydia trachomatis was 2.5 µM. Besides, the viability at 48 h, 10 µM in data set [1] came out at 100%.
With `O=C(C1CSc2c(C3CC3)c(Cc3cccc4ccccc34)cc(=O)n21)N1CCOCC1` (centres undefined), in the data set with Chlamydia trachomatis, the Activity was >10 µM. Moreover, the viability at 48 h, 10 µM in data set [1] came to 90%.
In the same order, the values of `O=C(NC1CCCCC1)C1CSc2c(C3CC3)c(Cc3cccc4ccccc34)cc(=O)n21` (centres undefined) are 10 µM and 88%.
In the same order, the values of `O=C(Nc1cccc(C(F)(F)F)c1)C1CSc2c(C3CC3)c(Cc3cccc4ccccc34)cc(=O)n21` (centres undefined) are 2.5 µM and 95%.
Turning to `O=C(Nc1ccc(Cl)cc1)C1CSc2c(C3CC3)c(Cc3cccc4ccccc34)cc(=O)n21` (centres undefined), the Activity with Chlamydia trachomatis came out at 2.5 µM. For the same compound, the viability at 48 h, 10 µM in data set [1] was determined as 94%.
In the same order, the values of `NC(=O)c1ccc(NC(=O)C2CSc3c(C4CC4)c(Cc4cccc5ccccc45)c(N)c(=O)n32)cc1` (centres undefined) are >10 µM and 103%.
As for `O=C(NCc1ccccc1)C1CSc2c(C3CC3)c(Cc3cccc4ccccc34)cc(=O)n21` (centres undefined), the Activity in the data set on Chlamydia trachomatis is 2.5 µM. The viability at 48 h, 10 µM in data set [1] came out at 93%.
For `CNC(=O)C1CSc2c(C3CC3)c(Cc3cccc4ccccc34)cc(=O)n21` (centres undefined), the Activity in the data set on Chlamydia trachomatis turned out to be 10 µM. Further, the viability at 48 h, 10 µM in data set [1] is 93%.
On to `O=C(Nc1ccccc1)C1CSc2c(C3CC3)c(Cc3cccc(Cl)c3Cl)cc(=O)n21` (centres undefined), for which, in the data set with Chlamydia trachomatis, the Activity worked out at 2.5 µM. For the same compound, in data set [1], the viability at 48 h, 10 µM amounted to 85%.
Regarding `NC(=O)c1ccc(NC(=O)C2CSc3c(C4CC4)c(Cc4cccc5ccccc45)cc(=O)n32)cc1` (centres undefined), the Activity in the data set with Chlamydia trachomatis is 2.5 µM. The viability at 48 h, 10 µM in data set [1] was determined as 98%.
For `CNC(=O)c1cccc(NC(=O)C2CSc3c(C4CC4)c(Cc4cccc5ccccc45)cc(=O)n32)c1` (centres undefined), the Activity with Chlamydia trachomatis was found to be 10 µM. In addition, the viability at 48 h, 10 µM in data set [1] came out at 93%.
